The RNAGym collection of RNA variant scans (doi:10.1126/science.aae0568)
Variants at the floor of the assay were thinned out.

B1: tRNA (parent)
chain: GUUCCGUUGGCGUAAUGGUAACGCGUCUCCCUCCUAAGGAGAAGACUGCGGGUUCGAGUCCCGUACGGAACG

Variants of: B1
Assay: yeast fitness relative to wild type (ratio to wild type); higher = fitter; tRNA-Arg(CCU), competitive growth, 37 C, YPD
Summary of the method: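 Start and end populations of a pooled competition were compared by 100-nucleotide paired-end sequencing of gene amplicons. The Saccharomyces cerevisiae strains carried tRNA-Arg(CCU) gene variants at the native genomic locus, synthesised with a 3% per-site mutation rate at 69 sites, and competed in YPD at 37°C for 24 hours in six parallel replicates. Darwinian fitness relative to wild type was based on the change in genotype frequencies. Genotypes required ≥ 100 starting reads, and estimates < 0.5 were set to 0.5.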

| Variant | yeast fitness |
| --- | --- |
| GUUCCGUUGGCGUAAUGGUAACGCGUCUCCGUCCUAAAGAGAAGACUGCGGGUUCGAGUCCCUUACGGAACG | ≤ 0.5 |
| GUUCCGUUGGCGUAAUGGUAACGCGUCUCCGUCCUAAGGAGAAGACUGCGGGUUCGAGUCACGUACCGAACG | ≤ 0.5 |
| GUUCCGUUGGCGUAAUGGUAACGCGUCUCCGUCCUAAGAAGAAGACUGCGGGUUCGAGUCCCGUACGGAGCG | 0.553 |
| GUUCCGUUGGCGUAAUGGUAACGCGUCUCCGUCCUAAGGAGAAAACUGCGGGUUCGAGUCCCGUACGGAACG | 1.07 |
| GUUCCGUUGGCGUAAUGGUAACGCGUCUCCGUCCUAAGGAGAAGACUGCGGGUUCGAGUCCCGUAAGGAACG | 0.702 |
| GUUCCGUUGGCGUAAUGGUAACGCGUCUCCGUCCUAAGGAGAAGACUGCGGGUUCGAGUCCCGUAGGGGACG | 0.545 |
| GUUCCGUUGGCGUAAUGGUAACGCGUCUCCGUCCUAAGGAGAAGACUGCGCGUUCAAGUCCCGAACGGAACG | ≤ 0.5 |
| GUUCCGUUGGCGUAAUGGUAACGCGUCUCCGUCCUAAGGAGAAGACUGCGGGUUCGAGUCCUGUACGGAACG | 1.07 |
| GUUCCGUUGGCGUAAUGGUAACGCGUCUCCGUCCUAAGGAGAAGACUGCGGGUUCGAGUCUCGUACGAAACG | ≤ 0.5 |
| GUUCCGUUGGCGUAAUGGUAACGCGUCUCCGUCCUAAGGAGAACACUGCGGGCUCGAGUCCCGUUCGGAACG | ≤ 0.5 |
| GUUCCGUUGGCGUAAUGGUAACGCGUCUCCGUCCUAAGGAGAAGACUGCGGGUUCGAGUCCUGUGCGGAACG | 0.71 |
| GUUCCGUUGGCGUAAUGGUAACGCGUCUCCGUCCUAAGGAGAAGACUGCGGGUUUGAGACCCGUACGGAACG | 0.559 |
| GUUCCGUUGGCGUAAUGGUAACGCGUCUCCGUCCUAAGGAGAAUACUGCGGGUUCGAGUCCCGUACGGACCG | ≤ 0.5 |
| GUUCCGUUGGCGUAAUGGUAACGCGUCUCCGUCCUAAGGACAAGACUGCCGGUUCGAGUCCCGUACGGAACG | 0.533 |
| GUUCCGUUGGCGUAAUGGUAACGCGUCUCCGUCCUAAGGAGAAGACUGCGGGUUCGAGUCUCGUACAGAACG | ≤ 0.5 |
| GUUCCGUUGGCGUAAUGGUAACGCGUCUCCGUCCUAAAGAGAAGACUGCGGGUACGAGUCCCGUACGGAACG | ≤ 0.5 |
| GUUCCGUUGGCGUAAUGGUAACGCGUCUCCGUCCUAAGGAGAACACUGCGGGUUCGAGUCCCGUGCGGCACG | ≤ 0.5 |
| GUUCCGUUGGCGUAAUGGUAACGCGUCUCCGUCCUAAGGAGAAGACUGCGGAUUCGAGUCCCGUACGGAACG | 0.755 |
| GUUCCGUUGGCGUAAUGGUAACGCGUCUCCGUCCUAAGGAGAAGACUGCGGGUUCGAGUGCUGUACGAAACG | ≤ 0.5 |

| Variant | yeast fitness |
| --- | --- |
| GUUCCGUUGGCGUAAUGGUAACGCGUCUCCGUCCUAAGGAGAAGACUGCGCGUUCGAGUCCCGUAUGGAACG | 0.566 |
| GUUCCGUUGGCGUAAUGGUAACGCGUCUCCGUCCUAACGAGAUGACUGCGGGUUCGAGUCCGGUACGGAACG | ≤ 0.5 |
| GUUCCGUUGGCGUAAUGGUAACGCGUCUCCGUCCUAAGGAGAAGACUGCGCGUUCGAGUCCCGUACGGAACG | 0.756 |
| GUUCCGUUGGCGUAAUGGUAACGCGUCUCCGUCCUAAGGAGAAGACUGCGAGUUCGAGACCCGUACGGAACG | ≤ 0.5 |
| GUUCCGUUGGCGUAAUGGUAACGCGUCUCCGUCCUAAGGAGAACAUUGCGGGUUCGAGUCCCGUACGGAACG | 1 |
| GUUCCGUUGGCGUAAUGGUAACGCGUCUCCGUCCUAACGAGAAGACUGCGGGUUCGAGUCCCGUACGGAACG | 0.826 |
| GUUCCGUUGGCGUAAUGGUAACGCGUCUCCGUCCUAAAGAGAAGACUGCGGGUUCGAGUCCCGUACGGAACG | 0.802 |
| GUUCCGUUGGCGUAAUGGUAACGCGUCUCCGUCCUAAGGAGAACACUGCGGGUUCGAGUCCCGUACGGCACG | 0.611 |
| GUUCCGUUGGCGUAAUGGUAACGCGUCUCCGUCCUAAGGAGAAGACUACGGGUUCGAGCCCCGUACGGAACG | 0.793 |
| GUUCCGUUGGCGUAAUGGUAACGCGUCUCCGUCCUAAGGACAAGACUGCGGGUUCGAGUCCCGUACGGAACG | 0.696 |
| GUUCCGUUGGCGUAAUGGUAACGCGUCUCCGUCCUAAGGAGAAGACUCCGGGUUCGAAUCCCGUACGGAACG | 0.821 |
| GUUCCGUUGGCGUAAUGGUAACGCGUCUCCGUCCUAAGGAGAAGACUGCGGGUUCGAGUCACGUACGGAACG | 0.65 |
| GUUCCGUUGGCGUAAUGGUAACGCGUCUCCGUCCUAAGGAGAAGACUGCCGGUUCGAGUCCCGUACGGAACG | 0.738 |
| GUUCCGUUGGCGUAAUGGUAACGCGUCUCCGUCCUAAGGAGAAGACUGCAGGUUCGAGUCCCGUACGGAACG | 0.837 |
| GUUCCGUUGGCGUAAUGGUAACGCGUCUCCGUCCUAAGGAGAAGACUGCGGAUUCGAGACCCGUACGGAACG | ≤ 0.5 |
| GUUCCGUUGGCGUAAUGGUAACGCGUCUCCGUCCUAAGGAGAAGACUGCGGGUUCGAGUCCAGUACGGACCG | 0.54 |
| GUUCCGUUGGCGUAAUGGUAACGCGUCUCCGUCCUAAGGACAAGACUGCCGGUUCGAGUUCCGUACGGCACG | ≤ 0.5 |
| GUUCCGUUGGCGUAAUGGUAACGCGUCUCCGUCCUAAGGAGAAGACUGCGGGUUCGAGUGCAGUACGGAACG | 0.624 |
| GUUCCGUUGGCGUAAUGGUAACGCGUCUCCGUCCUAAGGAGAAGACUACGGGUUCGAGUCCCGUACGGAACG | 0.925 |
